CHRM5 antagonist – CHRM5 antagonism in calcium assay; P08912; CHO-hM5 cells, Fluo-8 calcium fluorescence, ACh EC80; inhibition, % at 3 µM; 360,000 tested, 0.59% active;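 active = inhibition above a per-plate cutoff, the mean of that plate's test compounds plus 3 SD, cut at about 27% in these data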;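 note: 0% = acetylcholine EC80 with DMSO and 100% = DMSO without agonist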
CHRM5 agonist – agonists of human muscarinic M5 receptor (CHRM5); P08912; CHO-K1 hM5 cells, Fluo-8 calcium fluorescence; 0% DMSO wells, 100% maximal acetylcholine response; activation, % at 3 µM; 360,000 tested, 0.19% active; AID 624037;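 active = activation above the run's mean over test compounds plus 3 SD, cut at about 23% in these data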;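 note: signal is peak over basal fluorescence ratio across the kinetic read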
M5 PAM – positive allosteric modulators of human muscarinic M5 receptor; CHO-K1 hM5, Fluo-8 calcium, ACh EC20 PAM; 0% = ACh EC20, 100% = ACh EC100; activation, % at 3 µM; 360,000 tested, 0.3% active;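 active = activation above the run cutoff, the mean activation of all test compounds plus 3 SD, cut at about 18% in these data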
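system = human M5 receptor in CHO-K1 cells | compound = one concentration, 3 µM final (nominal) | schedule = Post-acetylcholine fluorescence recording 140 s | signal = Fluo-8 calcium dye fluorescence, kinetic read | benchmarks = low control EC20 acetylcholine (0%), high control EC100 acetylcholine (100%) | repeats = singlicate, one well per test compound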
CHRM4 antagonist – blocks acetylcholine activation of human M4 receptor; P08173; AID 624125; CHO-hM4 cells, ACh EC80, Fluo-8 calcium fluorescence; 360,000 tested, 0.73% active; inhibition, % at 3 µM;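 active = inhibition above its plate's cutoff, the mean inhibition of sample wells plus 3 SD, cut at about 27% in these data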;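 note: 0% = acetylcholine EC80 with DMSO and 100% = DMSO without agonist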
Target sequence (P08173 whole entry, looked up): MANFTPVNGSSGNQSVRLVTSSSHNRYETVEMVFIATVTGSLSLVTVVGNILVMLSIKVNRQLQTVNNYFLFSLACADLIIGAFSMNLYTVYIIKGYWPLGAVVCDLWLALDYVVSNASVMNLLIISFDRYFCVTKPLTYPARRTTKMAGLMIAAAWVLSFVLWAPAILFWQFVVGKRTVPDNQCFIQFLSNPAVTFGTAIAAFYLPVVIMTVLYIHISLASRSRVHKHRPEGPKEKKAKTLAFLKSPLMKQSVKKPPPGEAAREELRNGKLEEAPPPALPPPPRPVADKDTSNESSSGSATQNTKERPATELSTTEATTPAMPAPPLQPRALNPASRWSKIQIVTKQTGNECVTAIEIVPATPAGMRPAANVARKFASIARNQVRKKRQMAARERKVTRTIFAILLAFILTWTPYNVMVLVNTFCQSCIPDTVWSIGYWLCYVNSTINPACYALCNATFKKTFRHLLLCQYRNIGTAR
M4 ag – agonists of human muscarinic M4 receptor (CHRM4) | AID 624127 | CHO-K1 hM4/Gqi5, Fluo-8 calcium fluorescence; vehicle 0%, full acetylcholine response 100% | 360,000 tested, 0.14% active | activation, % at 3 µM | P08173;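 active = activation above the run mean over all test wells plus 3 SD, cut at about 32% in these data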;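 note: peak over basal fluorescence ratio per well then scaled between controls; 0% = DMSO wells and 100% = acetylcholine at EC100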
M4 PAM – potentiates acetylcholine response at human M4 receptor. P08173. CHO-K1 hM4/Gqi5, Fluo-8 calcium fluorescence, ACh EC20; 0% = ACh EC20, 100% = maximal ACh. activation, % at 3 µM. 360,000 tested, 0.4% active;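 active = activation above its plate's cutoff, the mean activation of sample wells plus 3 SD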
* = called active by the depositor. In the library only some 1.8% were active in any assay of this set; here they are far more common.

SMILES	CHRM5 antagonist	CHRM5 agonist	M5 PAM	CHRM4 antagonist	M4 ag	M4 PAM
CC1CN(C(=O)CSc2nnc(-c3ccccc3)o2)CC(C)O1 (stereo unspecified)	-3	-2	22*	-10	1	17
O=C(NNc1ccccc1)Nc1cc(Cl)ccc1Cl	8	0	19*	-6	8	-1
COc1ccccc1-[n+]1c(C)cc(/C=C2\Sc3ccccc3N2C)cc1C	53*	14	-29	40*	16	-40
COCCCNC(=O)Cn1c(=O)n(CC(=O)NCCc2ccc(OC)c(OC)c2)c(=O)c2sccc21	8	1	1	-5	1	32
Cc1ccccc1S(=O)(=O)NC(=O)C1(C)CCN1C(=O)C/C=C/c1ccccc1 (stereo unspecified)	-3	-1	-3	85*	0	-13
CCCCN(CC(=O)NC1CC1)S(=O)(=O)c1ccc(OCC)cc1	3	0	-2	29*	0	-6
CC[N+](C)(CC)CCC(c1ccccc1)C1CCCCC1 (stereo unspecified)	99*	-26	-32	97*	0	-15
CC1(C)CN(c2ccccc2)C(=O)[C@H]1CC(=O)Nc1ccccc1	4	1	-1	-15	2	3
C[C@H](CO)N1C[C@H](C)[C@@H](CN(C)S(=O)(=O)c2cccs2)Oc2ccc(NC(=O)CCC(F)(F)F)cc2C1=O	3	-7	-1	29*	-1	-6
Cn1c(/C=C/c2cccc([N+](=O)[O-])c2)nc2ccccc2c1=O	0	-4	-5	1	2	-1
Cc1sc2ncnc(N/N=C/c3ccccc3O)c2c1C	-3	0	0	-20	1	30*
CN(Cc1ccccc1)C(=O)c1ccccc1Br	-8	-3	4	-1	0	-2
CCN(C(=O)/C=C/c1ccc2c(c1)OCO2)c1ccccc1	1	-5	20*	-12	1	24*
COc1cc(NC(=O)COc2cc(O)c3c(c2)OC(C)(C)CC3=O)cc(OC)c1OC	43*	13	-25	3	31	-10
N#CC1=C(SCC(N)=O)NC2=C(C(=O)c3ccccc32)C1c1ccc(Cl)cc1 (stereo unspecified)	2	-2	0	4	0	-2
CCOC(=O)N1CCN(C(=O)c2cc(C)no2)CC1	0	2	3	-9	1	7
Nc1c(C(=O)CSc2n[nH]c(-c3ccccc3)n2)c(=O)[nH]c(=O)n1C1CC1	-1	5	2	3	2	23*
Cc1ccnc2nc(C(=O)Nc3nccs3)nn12	-2	-3	-3	-5	2	13
CCOC(=O)N1CCN(C(=O)c2ccc(CS(=O)(=O)c3ccccc3OC)o2)CC1	3	-1	1	-10	2	0
COc1ccccc1-c1cc(C(F)(F)F)nc(S(=O)(=O)CCCC(=O)O)n1	6	-3	3	4	0	7
Cc1nnc(SCc2cccc([N+](=O)[O-])c2)[nH]c1=O	0	-9	-1	0	1	-3
CCc1ccc(/C=C2\SC(=S)N(CCCC(=O)N3CCN(C)CC3)C2=O)cc1	12	1	-11	6	7	-4
COc1ccc(C2CC3(CC(C)(C)NC(=S)N3)Oc3cc(O)cc(C)c32)cc1 (stereo unspecified)	10	0	-7	-6	2	-3
CCCCc1ccc(S(=O)(=O)NC2CCS(=O)(=O)C2)cc1 (stereo unspecified)	23	8	21*	1	10	-6
CN(C)c1cc[n+](CC(=O)N2c3ccccc3Sc3ccccc32)cc1	14	-15	-10	48*	0	-26
SMILES	CHRM5 antagonist	CHRM5 agonist	M5 PAM	CHRM4 antagonist	M4 ag	M4 PAM
COc1ccc(CNC(=O)C2(C)Cc3c(-c4ccc(N(C)C)cc4)ccnc3O2)cc1OC (stereo unspecified)	-3	-1	2	-12	-2	10
CC(=O)c1ccc(N2CCN(C(=O)C3(S(=O)(=O)c4ccc(Cl)cc4)CC3)CC2)cc1	-4	3	-7	0	7	-5
Cc1ccc(S(=O)(=O)N2CCN(C(=O)c3sccc3-c3ccccc3)CC2)cc1	30*	-6	-12	2	6	-7
O=[N+]([O-])c1ccc(-c2nc(Cl)c3c(n2)CCCC3)o1	3	-1	-6	-3	-1	2
NNC(=O)CN1C(=O)Nc2ccc(Cl)cc2C1c1ccccc1 (stereo unspecified)	4	-7	2	45*	0	-16
COc1ccccc1N1C(=O)c2ccc(C(=O)Nc3ccc(C(=O)O)cc3)cc2C1=O	5	-6	-2	-6	1	5
O=C(c1ccc(S(=O)(=O)Nc2ccccc2)cc1)N1CCCC(C(F)(F)F)C1 (stereo unspecified)	10	36*	-17	-2	32	-6
CCC(Oc1nc2ccccc2nc1-c1ccccc1NC(C)=O)C(=O)c1ccccc1 (stereo unspecified)	-1	5	-1	19	-1	33*
CSCCC(NC(=O)c1ccco1)C(=O)N1CC(C)OC(C)C1 (stereo unspecified)	12	-3	-10	-16	3	9
COc1ccc(N=C2S/C(=C\c3ccc(N4CCOCC4)o3)C(=O)N2CCc2c[nH]c3ccccc23)cc1	11	10	-1	45*	8	-13
Cc1cc(C)cc(OCC(O)CN2C(=O)NC(C)(C)C2=O)c1 (stereo unspecified)	-6	3	-3	-9	2	5
CCC(CO)Oc1cc(NC(=O)c2ccc(C)cc2)c2ncn(C(C)C)c2c1 (stereo unspecified)	11	-5	5	4	2	-2
O=C(CN1CCN(c2ccc(O)cc2)CC1)NC(=O)NCc1ccco1	-8	0	19*	-14	1	11
COc1cc(/C=C(\C#N)c2nc3ccccc3s2)cc([N+](=O)[O-])c1O	0	7	0	15	3	7
Cc1c(C(=O)NCc2ccc(C(C)C)cc2)sc(=O)n1Cc1ccc(S(=O)(=O)N(C)C)cc1	24	6	-24	5	16	-11
CC(=O)Oc1ccccc1Cn1c(C)c(C(=O)NCc2ccccc2C(F)(F)F)sc1=O	-2	0	-4	-7	2	5
O=C(CSc1nnc(CNc2ccc(F)cc2)o1)c1ccccc1	-2	-2	6	-21	4	23*
Cc1nn2c(=O)cc(COC(=O)c3c(F)cccc3Cl)nc2s1	-5	1	2	-13	1	14

High-throughput results as filed in PubChem.
